Results as given in ChEMBL document CHEMBL5038671, “Hydrophobic Tagging-Induced Degradation of PDEδ in Colon Cancer Cells” (ACS Med Chem Lett, 2022).

Key:
[1] = target: Retinal rod rhodopsin-sensitive cGMP 3',5'-cyclic phosphodiesterase subunit delta (Homo sapiens, UniProt O43924); experiment: Binding affinity to PDE delta (unknown origin) assessed as dissociation constant measured after 2 hrs by fluorescence polarization assay
HCT-116 = experiment: Antiproliferative activity against human HCT-116 cells assessed as cell growth inhibition and measured after 72 hrs by CCK8 assay; details: HCT-116, 72 h
SW480 [2] = experiment: Antiproliferative activity against human SW480 cells assessed as cell growth inhibition and measured after 72 hrs by CCK8 assay; details: SW480, 72 h
SW480 [3] = experiment: Antiproliferative activity against human SW480 cells assessed as apoptosis induction at 50 uM measured for 24 hrs by Annexin V-FITC/PI staining based flow cytometry analysis (reference value: 46%); format: functional
SW480 [4] = experiment: Antiproliferative activity against human SW480 cells assessed as apoptosis induction at 30 uM measured for 24 hrs by Annexin V-FITC/PI staining based flow cytometry analysis (reference value: 46%); format: functional
SW480 [5] = experiment: Down regulation of p-ERK expression in human SW480 cells measured for 24 hrs by western blot analysis; format: functional, cell-based
Method in brief: (§1)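 PDEδ downstream proteins examined in SW480 cells treated 24 h, by Western blot; blots repeated at least three times, bar graphs as mean ± SD.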

SW480 [6] = experiment: Antiproliferative activity against human SW480 cells assessed as apoptosis induction at 40 uM measured for 24 hrs by Annexin V-FITC/PI staining based flow cytometry analysis (reference value: 46%); format: functional
SW480 [7] = experiment: Down regulation of p-Akt expression in human SW480 cells measured for 24 hrs by western blot analysis; format: functional, cell-based; method in brief: as §1

Sequence of Retinal rod rhodopsin-sensitive cGMP 3',5'-cyclic phosphodiesterase subunit delta (O43924 whole entry): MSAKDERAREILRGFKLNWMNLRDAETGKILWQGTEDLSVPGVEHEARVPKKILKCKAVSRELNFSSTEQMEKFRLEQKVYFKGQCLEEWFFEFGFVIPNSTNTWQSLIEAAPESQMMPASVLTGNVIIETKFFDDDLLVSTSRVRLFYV

Q: Which Ki [1] does the source give for Cc1ccc(-n2nc3c(=O)n(CCCC(=O)NCCc4ccc(NC(=O)CCCCCCCCCC(=O)NCC56CC7CC(CC(C7)C5)C6)cc4)nc(C)c3c2C)cc1 here?
A: > 1 µM

Q: And the IC50 (HCT-116)?
A: > 100 µM

Q: And the IC50 (SW480 [2])?
A: 14 µM

Q: What does the source list for Cc1ccc(-n2nc3c(=O)n(CCCC(=O)NCCNC(=O)CC45CC6CC(CC(C6)C4)C5)nc(C)c3c2C)cc1?
A: IC50 (HCT-116): 20.4 µM; IC50 (SW480 [2]): 10 µM

Q: For Cc1ccc(-n2nc3c(=O)n(CCCC(=O)NCC(C)c4ccccc4)nc(C)c3c2C)cc1 (centres undefined), which Activity (SW480 [3]) is on record?
A: 5.4%

Q: And the IC50 (HCT-116)?
A: 82.4 µM

Q: What about the IC50 (SW480 [2]) of the same molecule?
A: 18.3 µM

Q: For Cc1ccc(-n2nc3c(=O)n(CCCC(=O)NC45CC6CC(CC(C6)C4)C5)nc(C)c3c2C)cc1, which IC50 (HCT-116) is on record?
A: > 100 µM

Q: And the IC50 (SW480 [2])?
A: > 100 µM

Q: Which IC50 (HCT-116) does the source give for Cc1ccc(-n2nc3c(=O)n(CCCC(=O)NCCCC(=O)NCC45CC6CC(CC(C6)C4)C5)nc(C)c3c2C)cc1 here?
A: 11.4 µM

Q: What about the IC50 (SW480 [2]) of the same molecule?
A: 8 µM

Q: Which IC50 (HCT-116) does the source give for Cc1ccc(-n2nc3c(=O)n(CCCC(=O)NCCc4ccc(NC(=O)CCCCCCNC(=O)CC56CC7CC(CC(C7)C5)C6)cc4)nc(C)c3c2C)cc1 here?
A: > 100 µM

Q: What about the IC50 (SW480 [2]) of the same molecule?
A: > 100 µM

Q: What does the source list for Cc1ccc(-n2nc3c(=O)n(CCCC(=O)NCC45CC6CC(CC(C6)C4)C5)nc(C)c3c2C)cc1?
A: IC50 (HCT-116): > 100 µM; IC50 (SW480 [2]): > 100 µM

Q: With Cc1ccc(-n2nc3c(=O)n(CCCC(=O)NCCCCCCCCNC(=O)CC45CC6CC(CC(C6)C4)C5)nc(C)c3c2C)cc1 as the molecule, how does the IC50 (HCT-116) read?
A: 17.7 µM

Q: And the IC50 (SW480 [2])?
A: 5.6 µM

Q: With Cc1ccc(-n2nc3c(=O)n(CCCC(=O)NCCc4ccc(NC(=O)CCCC(=O)NCC56CC7CC(CC(C7)C5)C6)cc4)nc(C)c3c2C)cc1 as the molecule, how does the IC50 (HCT-116) read?
A: 39 µM

Q: And the IC50 (SW480 [2])?
A: 19.8 µM

Q: How did the IC50 (HCT-116) turn out when Cc1ccc(-n2nc3c(=O)n(CCCC(=O)NCCCCNC(=O)CC45CC6CC(CC(C6)C4)C5)nc(C)c3c2C)cc1 was run?
A: 50.7 µM

Q: What about the IC50 (SW480 [2]) of the same molecule?
A: 7 µM

Q: Which Activity (SW480 [4]) does the source give for Cc1ccc(-n2nc3c(=O)n(CCCC(=O)NCCCCCCNC(=O)CC45CC6CC(CC(C6)C4)C5)nc(C)c3c2C)cc1 here?
A: 15.23%

Q: What about the IC50 (HCT-116) of the same molecule?
A: 7.7 µM

Q: And the Activity (SW480 [5])?
A: Dose-Dependent Effect

Q: And the IC50 (SW480 [2])?
A: 4.8 µM

Q: And the Activity (SW480 [6])?
A: 83.67%

Q: What about the Activity (SW480 [7]) of the same molecule?
A: Dose-Dependent Effect

Q: What does the source list for Cc1ccc(-n2nc3c(=O)n(CCCC(=O)NCCCCCC(=O)NCC45CC6CC(CC(C6)C4)C5)nc(C)c3c2C)cc1?
A: IC50 (HCT-116): 32.5 µM; IC50 (SW480 [2]): > 100 µM

Q: With Cc1ccc(-n2nc3c(=O)n(CCCC(=O)NCCc4ccc(NC(=O)CCCCCC(=O)NCC56CC7CC(CC(C7)C5)C6)cc4)nc(C)c3c2C)cc1 as the molecule, how does the IC50 (HCT-116) read?
A: > 100 µM

Q: What about the IC50 (SW480 [2]) of the same molecule?
A: > 100 µM

Q: Cc1ccc(-n2nc3c(=O)n(CCCC(=O)NCCOCCOCCNC(=O)CC45CC6CC(CC(C6)C4)C5)nc(C)c3c2C)cc1 was tested. Which IC50 (HCT-116) did it give?
A: 18.5 µM

Q: And the IC50 (SW480 [2])?
A: 5.4 µM
